Experimental data gathered from unrelated publications.
Target: Serine/threonine-protein kinase 4 (STK4, Homo sapiens, UniProt Q13043)
Sequence (Q13043 1-487, as in one of the studies): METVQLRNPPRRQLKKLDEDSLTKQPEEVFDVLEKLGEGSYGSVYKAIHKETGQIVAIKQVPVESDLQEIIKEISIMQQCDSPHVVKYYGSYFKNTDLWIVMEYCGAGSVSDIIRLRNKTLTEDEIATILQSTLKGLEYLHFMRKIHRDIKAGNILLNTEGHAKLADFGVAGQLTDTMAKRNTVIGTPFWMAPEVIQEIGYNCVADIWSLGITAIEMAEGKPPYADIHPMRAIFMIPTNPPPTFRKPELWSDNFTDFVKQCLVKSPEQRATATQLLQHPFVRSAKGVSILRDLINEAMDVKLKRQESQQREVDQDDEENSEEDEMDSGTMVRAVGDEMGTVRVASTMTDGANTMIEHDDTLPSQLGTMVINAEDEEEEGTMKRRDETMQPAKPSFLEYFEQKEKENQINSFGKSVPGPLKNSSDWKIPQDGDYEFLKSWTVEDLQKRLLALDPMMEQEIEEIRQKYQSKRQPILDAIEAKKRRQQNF

`Nc1ncnc2occ(-c3ccc(NC(=O)Nc4cc(C(F)(F)F)ccc4F)cc3)c12` gave a remaining signal of 2.1% (cell-free assay; inhibitor; 20 µM).
`Cc1cc(C)c(-n2ccn3nc(-c4cccnc4)cc23)cc1NC(=O)c1cc(C#N)cc(S(F)(F)(F)(F)F)c1` has a remaining binding of 88.5% (cell-free assay; competition with immobilised ligand; 0.1 µM).
With `CC(C)(C)c1nc2c(s1)c1nc(N)ncc1c1ccc(NS(=O)(=O)c3c(F)cccc3F)c(F)c12` the remaining activity was 86% (enzyme activity; inhibitor; radiometric; 1 µM).
The remaining binding of `C[C@H](c1ccc(F)cc1)N(Cc1cccc(C(=O)O)c1)C(=O)c1cnc2ccccc2c1` is reported as 92% (cell-free assay; competition with immobilised ligand; 1 µM).
For `Cc1ccc(Nc2nccc(N(C)c3ccc4c(C)n(C)nc4c3)n2)cc1S(N)(=O)=O`, the inhibition was 3% (enzyme activity; inhibitor; 10 µM).
`Cn1c2c(c3ccc(Cl)c(Cl)c31)C(C#N)C1(CCOCC1)NC2=O` (stereo not drawn) gave a ΔTm of -0.4 °C (thermal stability; DSF; 10 µM).
The inhibition of `COc1cc2ncnc(Nc3ccc(Oc4ccccc4)cc3C)c2cc1OC` is reported as 1% (enzyme activity; inhibitor; 1 µM).
`Cn1c2c(c3ccc(Cl)c(Cl)c31)C(C#N)C(C)(C)NC2=O` (stereo not drawn) gave a ΔTm of -0.4 °C (thermal stability; DSF; 10 µM).
The remaining activity of `Cc1cnc(NC2CCOCC2)nc1-n1cnc(C(=O)NC(CN)c2cc(F)cc(Cl)c2)c1` (stereo not drawn) is reported as 103% (enzyme activity; inhibitor; radiometric; 1 µM).
With `O=C(Nc1cnn(-c2csc(C(=O)NC3COC3)c2)c1)Nc1c(F)cccc1Cl` the remaining activity was 96.6% (enzyme activity; inhibitor; 5 µM).
`O=C1NC(=O)c2cc(Nc3ccc(F)cc3)c(Nc3ccc(F)cc3)cc21` has a remaining signal of 101% (cell-free assay; 0.5 µM).
For `CC(=O)C1=C(C)N(c2cccc(C(F)(F)F)c2)C(=O)N[C@@H]1c1ccc(C#N)nc1`, the remaining binding was 97.5% (cell-free assay; competition with immobilised ligand; 1 µM).
With `CC1(C)NC(=O)c2[nH]c3c(Cl)c(Cl)ccc3c2C1C#N` (stereo not drawn) the ΔTm was -0.6 °C (thermal stability; DSF; 10 µM).
The remaining signal of `O=C1Nc2ccc(Cl)cc2C1=Cc1cc(Cl)c(O)c(Cl)c1` is reported as 32.5% (cell-free assay; 0.5 µM).
For `COc1cc(Cl)c(C(=O)N[C@@H](CN[C@H]2CC[C@@H](N)CC2)Cc2ccc(C#N)cc2)cc1-c1ccc(CN[C@H](C)c2ccc(C)cc2)o1`, the remaining activity was 102% (enzyme activity; inhibitor; 1 µM).
`Cc1cc(-n2nc(Cc3cc(F)cc(C(F)(F)F)c3)nc2C)ccc1C(N)=O` has a remaining binding of 100% (cell-free assay; competition with immobilised ligand; 1 µM).
The activity vs control of `Cc1cc(NC(=O)c2cccc3cc(-c4cccc5[nH]nc(N)c45)ccc23)ccc1F` is reported as 104% (enzyme activity; inhibitor; 0.1 µM).
The ΔTm of `Cn1c2c(Cl)c(Cl)ccc2c2cc(N)[nH]c(=O)c21` is reported as 1.5 °C (thermal stability; DSF; 10 µM).
For `Cc1sc(C(=O)NC2COC2)cc1-n1cc(NC(=O)Nc2c(F)cccc2Cl)cn1`, the remaining activity was 107% (enzyme activity; inhibitor; 10 µM).
`Nc1cnc(N2CCc3cc(S(=O)(=O)Nc4c(F)cc(Cl)cc4F)cc(N4CCCC4=O)c32)nc1` gave a remaining binding of 100% (cell-free assay; competition with immobilised ligand; 1 µM).
`COc1cccc2c(NCc3ccccc3)nc(-n3c(N)nc4ccccc43)nc12` gave an inhibition of 6.2% (target engagement in cells; inhibitor; chemoproteomics; 20 mM).
`CN1CCC2(CC1)NC(=O)c1c(c3ccc(Cl)c(Cl)c3n1C)C2C#N` (racemic) gave a ΔTm of 0 °C (thermal stability; DSF; 10 µM).
`C[C@@H]1CCN(C(=O)CC#N)C[C@@H]1N(C)c1ncnc2[nH]ccc12` has a remaining signal of 95.5% (cell-free assay; inhibitor; 0.5 µM).
`O=C(Nc1cccnn1)N1CC(C/C=C/c2cncc(Oc3ccc(C(F)(F)F)cn3)n2)C1` gave a remaining binding of 100% (cell-free assay; competition with immobilised ligand; 1 µM).
The inhibition of `CNC(=O)c1cc(Oc2ccc(NC(=O)Nc3ccc(Cl)c(C(F)(F)F)c3)cc2)ccn1` is reported as -7% (enzyme activity; inhibitor; 0.3 µM).
`CC/C(=N\NC(=O)NCc1cccc(O)c1)c1ccc(O)c(C)c1O` gave an inhibition of -0.7% (enzyme activity; inhibitor; 0.1 µM).
`O=C(Nc1ccc(Oc2ccc(F)cc2)cc1)N1CCc2ncccc2[C@H]1c1ccc(F)cc1` gave a remaining binding of 99% (cell-free assay; competition with immobilised ligand; 1 µM).
`Cc1ccc(C(=O)Nc2ccc(CN3CCN(C)CC3)c(C(F)(F)F)c2)cc1C#Cc1cnc2cccnn12` gave a remaining activity of 100% (enzyme activity; inhibitor; 23.5 nM).
The remaining binding of `CNC(=O)Nc1ccc2c(c1)CC[C@@]21OC(=O)N(CC(=O)N(Cc2ccc(F)cc2)[C@@H](C)C(F)(F)F)C1=O` is reported as 100% (cell-free assay; competition with immobilised ligand; 1 µM).
The inhibition of `CCCCNc1ncc2c(-c3ccc(F)cc3)nn(C[C@H]3CC[C@H](N)CC3)c2n1` is reported as 48.3% (target engagement in cells; inhibitor; chemoproteomics; 20 mM).
